Data: ChEMBL document CHEMBL3860041, “Synthesis, biological evaluation and molecular modeling study of some new methoxylated 2-benzylthio-quinazoline-4(3H)-ones as nonclassical antifolates” (Bioorg Med Chem Lett, 2016)

How the values were obtained:
Type in all cases: functional
[1] = Growth inhibition of human SF295 cells at 10 uM after 48 hrs by SRB assay relative to control; conditions: SF-295, 48 h, read-out: GI
Method in brief: (§1)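 NCI 60-cell-line panel, nine tumor subpanels; compounds tested at a single dose of 10 μM in the primary screen.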

[2] = Growth inhibition of human SK-MEL-2 cells at 10 uM after 48 hrs by SRB assay relative to control; conditions: SK-MEL-2, 48 h, read-out: GI
Method in brief: (§2)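 Primary screen across the full NCI 60 human tumour cell line panel, which covers nine tumour subpanels. A single dose of 10 μM was applied to each line, and growth was recorded for each cell line.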

[3] = Growth inhibition of human HL-60(TB) cells at 10 uM after 48 hrs by SRB assay relative to control; conditions: HL-60, 48 h, read-out: GI
Method in brief: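 NCI disease-oriented human tumour cell line screen: primary single-dose assay at 10 μM across the full 60-cell-line panel spanning nine tumour subpanels.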

[4] = Growth inhibition of human OVCAR5 cells at 10 uM after 48 hrs by SRB assay relative to control; conditions: OVCAR-5, 48 h, read-out: GI; method in brief: as §1
[5] = Growth inhibition of human K562 cells at 10 uM after 48 hrs by SRB assay relative to control; conditions: K562, 48 h, read-out: GI; method in brief: as §1
[6] = Growth inhibition of human NCI-H23 cells at 10 uM after 48 hrs by SRB assay relative to control; conditions: NCI-H23, 48 h, read-out: GI; method in brief: as §1
[7] = Growth inhibition of human BT549 cells at 10 uM after 48 hrs by SRB assay relative to control; conditions: BT-549, 48 h, read-out: GI; method in brief: as §1
[8] = Growth inhibition of human MOLT4 cells at 10 uM after 48 hrs by SRB assay relative to control; conditions: MOLT-4, 48 h, read-out: GI; method in brief: as §1
[9] = Growth inhibition of human SNB75 cells at 10 uM after 48 hrs by SRB assay relative to control; conditions: SNB-75, 48 h, read-out: GI; method in brief: as §2
[10] = Growth inhibition of human RPMI8226 cells at 10 uM after 48 hrs by SRB assay relative to control; conditions: RPMI-8226, 48 h, read-out: GI; method in brief: as §1
[11] = Growth inhibition of human HCT15 cells at 10 uM after 48 hrs by SRB assay relative to control; conditions: HCT-15, 48 h, read-out: GI; method in brief: as §1
[12] = Growth inhibition of human MDA-MB-231 cells at 10 uM after 48 hrs by SRB assay relative to control; conditions: MDA-MB-231, 48 h, read-out: GI; method in brief: as §1
[13] = Growth inhibition of human SR cells at 10 uM after 48 hrs by SRB assay relative to control; conditions: read-out: GI; method in brief: as §2
[14] = Growth inhibition of human A498 cells at 10 uM after 48 hrs by SRB assay relative to control; conditions: A498, 48 h, read-out: GI; method in brief: as §1
[15] = Growth inhibition of human U251 cells at 10 uM after 48 hrs by SRB assay relative to control; conditions: U-251, 48 h, read-out: GI; method in brief: as §2
[16] = Growth inhibition of human SK-MEL-28 cells at 10 uM after 48 hrs by SRB assay relative to control; conditions: SK-MEL-28, 48 h, read-out: GI; method in brief: as §2
[17] = Growth inhibition of human MDA-MB-435 cells at 10 uM after 48 hrs by SRB assay relative to control; conditions: MDA-MB-435, 48 h, read-out: GI; method in brief: as §1
[18] = Growth inhibition of human UACC257 cells at 10 uM after 48 hrs by SRB assay relative to control; conditions: UACC-257, 48 h, read-out: GI; method in brief: as §2
[19] = Growth inhibition of human SF268 cells at 10 uM after 48 hrs by SRB assay relative to control; conditions: SF-268, 48 h, read-out: GI; method in brief: as §1
[20] = Growth inhibition of human NCI-H522 cells at 10 uM after 48 hrs by SRB assay relative to control; conditions: NCI-H522, 48 h, read-out: GI; method in brief: as §1
[21] = Growth inhibition of human HOP92 cells at 10 uM after 48 hrs by SRB assay relative to control; conditions: HOP-92, 48 h, read-out: GI; method in brief: as §1
[22] = Growth inhibition of human NCI-H460 cells at 10 uM after 48 hrs by SRB assay relative to control; conditions: NCI-H460, 48 h, read-out: GI; method in brief: as §1
[23] = Growth inhibition of human MDA-MB-468 cells at 10 uM after 48 hrs by SRB assay relative to control; conditions: MDA-MB-468, 48 h, read-out: GI; method in brief: as §1
[24] = Growth inhibition of human OVCAR8 cells at 10 uM after 48 hrs by SRB assay relative to control; conditions: OVCAR-8, 48 h, read-out: GI; method in brief: as §1
[25] = Growth inhibition of human HCT116 cells at 10 uM after 48 hrs by SRB assay relative to control; conditions: HCT-116, 48 h, read-out: GI; method in brief: as §1
[26] = Growth inhibition of human HOP62 cells at 10 uM after 48 hrs by SRB assay relative to control; conditions: HOP-62, 48 h, read-out: GI; method in brief: as §1

Row | Compound | inhibition of growth at 10 µM [1] [%] | inhibition of growth at 10 µM [2] [%] | inhibition of growth at 10 µM [3] [%] | inhibition of growth at 10 µM [4] [%] | inhibition of growth at 10 µM [5] [%] | inhibition of growth at 10 µM [6] [%] | inhibition of growth at 10 µM [7] [%] | inhibition of growth at 10 µM [8] [%] | inhibition of growth at 10 µM [9] [%] | inhibition of growth at 10 µM [10] [%] | inhibition of growth at 10 µM [11] [%] | inhibition of growth at 10 µM [12] [%] | inhibition of growth at 10 µM [13] [%] | inhibition of growth at 10 µM [14] [%] | inhibition of growth at 10 µM [15] [%] | inhibition of growth at 10 µM [16] [%] | inhibition of growth at 10 µM [17] [%] | inhibition of growth at 10 µM [18] [%] | inhibition of growth at 10 µM [19] [%] | inhibition of growth at 10 µM [20] [%] | also measured
1 | COc1ccc(-n2c(SCc3cc(OC)c(OC)c(OC)c3)nc3ccc(Cl)cc3c2=O)cc1 | 16.7 | < 10 | < 10 | 10.5 | 28.6 | 20.2 | < 10 | 27.6 | < 10 | 33.8 | 19.3 | 36.8 | < 10 | 49.1 | < 10 | < 10 | 12.4 | 11.2 | 15.2 | 16.7 | inhibition of growth at 10 µM [21]: 42.9%; inhibition of growth at 10 µM [22]: 10.3%; inhibition of growth at 10 µM [23]: 13.4%; inhibition of growth at 10 µM [24]: 13.7%; inhibition of growth at 10 µM [25]: 33.3%; inhibition of growth at 10 µM [26]: < 10%
2 | COc1cc(CSc2nc3ccc(Cl)cc3c(=O)n2-c2ccccc2)cc(OC)c1OC | 15.8 | 22.5 | < 10 | 15.4 | 61.8 | 21 | < 10 | 30.3 | 24.3 | < 10 | 47.5 | 37 | 54.4 | 18.3 | 11.4 | < 10 | 75.6 | 10.3 | 22.3 | 61.6 | inhibition of growth at 10 µM [21]: 11.1%; inhibition of growth at 10 µM [22]: < 10%; inhibition of growth at 10 µM [23]: 42.7%; inhibition of growth at 10 µM [24]: 15.7%; inhibition of growth at 10 µM [25]: 38.2%; inhibition of growth at 10 µM [26]: 28%
